ChEMBL document CHEMBL1800030, “Synthesis and biological evaluation of anilino substituted pyrimidine linked pyrrolobenzodiazepines as potential anticancer agents” (Bioorg Med Chem Lett, 2010)
Calls of active or inactive are those of the source.

Assays:
A2780 = test: Cytotoxicity against human A2780 cells after 48 hrs by SRB assay; format: functional; conditions: A2780, 48 h
Procedure, shortened: (§1)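 Cells from human breast, oral, ovary, colon, lung, prostate and cervix cancer lines were tested by sulforhodamine B assay. GI50 is 50% growth inhibition, given as mean ± SEM of three determinations. Activity cutoff was GI50 ≤10^-5 M. Adriamycin served as positive control.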

A-375 [1] = test: Upregulation of p53 gene expression in human A375 cells at 4 uM after 24 hrs by Western blot analysis; format: functional, cell-based
Procedure, shortened: (§2)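 A375 cells were treated at 4 µM for 24 h, then p53 or cytosolic cytochrome c levels were measured by Western blot. β-Actin served as loading control. Controls were untreated cells and untreated cells plus DMSO.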

Nucleic Acid [2] = test: Inhibition of BamH1-induced DNA cleavage activity in Escherichia coli pBR322 at 8 uM after 24 hrs by agarose gel electrophoresis; format: nucleic-acid assay
Procedure, shortened: (§3)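 pBR322 plasmid DNA was incubated with compound at 2–32 µM and then digested with BamHI. Restriction-digestion inhibition was judged against cut (BamHI, no compound) and uncut vector lanes.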

SiHa = test: Cytotoxicity against human SiHa cells after 48 hrs by SRB assay; format: functional; procedure, shortened: as §1
[3] = Cytotoxicity against human DWD cells after 48 hrs by SRB assay; format: functional; procedure, shortened: as §1
A549 = test: Cytotoxicity against human A549 cells after 48 hrs by SRB assay; format: functional; conditions: A549, 48 h; procedure, shortened: as §1
[4] = Cytotoxicity against human Gurav cells after 48 hrs by SRB assay; format: functional; procedure, shortened: as §1
A-375 [5] = test: Cytotoxicity against human A375 cells assessed as cell viability at 4 uM after 24 hrs by real time cell analyzer; format: functional; conditions: A-375, 24 h, read-out: Activity
Procedure, shortened: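 A375 cell viability was measured after exposure to compound at 4 µM, with percent viability reported.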

A-375 [6] = test: Induction of apoptosis in human A375 cells assessed as PARP cleavage at 4 uM after 24 hrs by Western blot analysis
A-375 [7] = test: Induction of mitochondrial dysfunction in human A375 cells assessed as increase in cytosolic cytochrome c level at 4 uM after 24 hrs by Western blot analysis; format: functional, cell-based; procedure, shortened: as §2
HOP-62 = test: Cytotoxicity against human HOP62 cells after 48 hrs by SRB assay; format: functional; conditions: HOP-62, 48 h; procedure, shortened: as §1
A-375 [8] = test: Cell cycle arrest in human A375 cells assessed as accumulation at G2/M phase at 4 uM after 24 hrs by propidium iodide staining based FACS analysis (reference value: 17.65 to 23.26%); format: functional
A-375 [9] = test: Induction of apoptosis in human A375 cells at 4 uM after 24 hrs by FACS analysis (reference value: 5.61%); format: functional
PC-3 = test: Cytotoxicity against human PC3 cells after 48 hrs by SRB assay; format: functional; conditions: PC-3, 48 h; procedure, shortened: as §1
Nucleic Acid [10] = test: Inhibition of BamH1-induced DNA cleavage activity in Escherichia coli pBR322 at 4 uM after 24 hrs by agarose gel electrophoresis; format: nucleic-acid assay; procedure, shortened: as §3
KB = test: Cytotoxicity against human KB cells after 48 hrs by SRB assay; format: functional; procedure, shortened: as §1
COLO 205 = test: Cytotoxicity against human COLO205 cells after 48 hrs by SRB assay; format: functional; conditions: COLO 205, 48 h; procedure, shortened: as §1
MCF7 = test: Cytotoxicity against human MCF7 cells after 48 hrs by SRB assay; format: functional; conditions: MCF7, 48 h; procedure, shortened: as §1
A-375 [11] = test: Cytotoxicity against human A375 cells after 24 hrs by MTT assay; format: functional, cell-based; conditions: A-375, 24 h
Procedure, shortened: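 MTT proliferation assay on A375 cells, with the IC50 derived from it.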

Nucleic Acid [12] = test: Binding affinity to calf thymus DNA assessed as change in melting temperature at compound to DNA molar ratio of 1:5 at pH 7 after 18 hrs at 37 degC by thermal denaturation assay; format: nucleic-acid assay; conditions: Bos taurus
ZR-75-1 = test: Cytotoxicity against human ZR-75-1 cells after 48 hrs by SRB assay; format: functional; conditions: ZR-75-1, 48 h; procedure, shortened: as §1
A-375 [13] = test: Cell cycle arrest in human A375 cells assessed as accumulation at G0/G1 phase at 4 uM after 24 hrs by propidium iodide staining based FACS analysis (reference value: 64.7 to 66.26%); format: functional
A-375 [14] = test: Cell cycle arrest in human A375 cells assessed as accumulation at S phase at 4 uM after 24 hrs by propidium iodide staining based FACS analysis (reference value: 12.04 to 15.67%); format: functional
Nucleic Acid [15] = test: Inhibition of BamH1-induced DNA cleavage activity in Escherichia coli pBR322 at 16 uM after 24 hrs by agarose gel electrophoresis; format: nucleic-acid assay
Procedure, shortened: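 RED100 restriction-digestion assay: pBR322 vector DNA incubated with compound at 2, 4, 8, 16 and 32 µM, then digested with BamHI. Lanes are compared with uncut vector and with vector cut by BamHI without compound. DNA binding is read as inhibition of BamHI cleavage.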

Row | SMILES | ΔTm (Nucleic Acid [12]) [°C] | GI50 (A2780) [nM] | Activity (A-375 [1]) | GI50 (SiHa) [nM] | GI50 [3] [nM] | GI50 (A549) [nM] | GI50 [4] [nM] | viability at 4 µM (A-375 [5]) [%] | Activity (A-375 [6]) | Activity (A-375 [7]) | GI50 (HOP-62) [nM] | Activity (A-375 [8]) [%] | Activity (A-375 [9]) [%] | GI50 (PC-3) [nM] | GI50 (KB) [nM] | GI50 (COLO 205) [nM] | GI50 (MCF7) [nM] | GI50 (ZR-75-1) [nM] | Activity (A-375 [13]) [%] | Activity (A-375 [14]) [%] | also measured
1 | COc1cc2c(cc1OCc1ccc(C(=O)Nc3ccc(C)c(Nc4nccc(-c5cccnc5)n4)c3)cc1)N=C[C@@H]1CCCN1C2=O | 6.8 | 130 | Active | 170 | 130 | 140 | < 100 | 48 | Active | Active | 170 | 5.67 | 49.7 | 150 | 140 | 120 | 140 | 160 | 80.98 | 13.55 | inhibition (Nucleic Acid [2]): Active; inhibition (Nucleic Acid [10]): inactive; IC50 (A-375 [11]): 1.1 µM
2 | Cc1ccc(NC(=O)c2ccc(CBr)cc2)cc1Nc1nccc(-c2cccnc2)n1 | – | – | – | – | – | – | – | – | – | – | – | 21 | – | – | – | – | – | – | 68 | 11 | –
3 | COc1cccc2c1C(=O)c1c(O)c3c(c(O)c1C2=O)C[C@@](O)(C(=O)CO)C[C@@H]3O[C@H]1C[C@H](N)[C@H](O)[C@H](C)O1 [DOXORUBICIN] | – | < 100 | – | 2100 | < 100 | 150 | 120 | – | – | – | 140 | – | – | 170 | 110 | < 100 | < 100 | 130 | – | – | –
4 | COc1cc2c(cc1OCCCCC(=O)Nc1ccc(C)c(Nc3nccc(-c4cccnc4)n3)c1)N=C[C@@H]1CCCN1C2=O | 2.1 | 2400 | Active | 2200 | 2500 | 2300 | < 100 | 72 | Active | Active | 160 | 6.47 | 41.59 | 2030 | 180 | 2300 | 170 | 170 | 80.98 | 13.98 | inhibition (Nucleic Acid [10]): inactive; IC50 (A-375 [11]): 5.5 µM
5 | COc1cc2c(cc1O)N=C[C@@H]1CCCN1C2=O | 0.7 | 140 | – | 170 | – | 160 | 160 | – | – | – | 150 | – | – | 200 | 170 | 110 | 170 | – | – | – | inhibition (Nucleic Acid [15]): Active

The next lines start with results.

Row | ΔTm (Nucleic Acid [12]) [°C] | SMILES | GI50 (A2780) [nM] | Activity (A-375 [1]) | GI50 (SiHa) [nM] | GI50 [3] [nM] | GI50 (A549) [nM] | GI50 [4] [nM] | viability at 4 µM (A-375 [5]) [%] | Activity (A-375 [6]) | Activity (A-375 [7]) | GI50 (HOP-62) [nM] | Activity (A-375 [8]) [%] | Activity (A-375 [9]) [%] | GI50 (PC-3) [nM] | GI50 (KB) [nM] | GI50 (COLO 205) [nM] | GI50 (MCF7) [nM] | GI50 (ZR-75-1) [nM] | Activity (A-375 [13]) [%] | Activity (A-375 [14]) [%] | also measured
6 | 7.1 | COc1cc2c(cc1OCc1ccc(C(=O)Nc3ccc(C)c(Nc4nccc(-c5cccnc5)n4)c3)cc1)N=C[C@@H]1C[C@H](F)CN1C2=O | 130 | Active | 120 | 140 | 160 | 130 | 33.7 | Active | Active | 150 | 0.16 | 83.86 | 140 | 120 | < 100 | < 100 | 150 | 98.44 | 0.2 | inhibition (Nucleic Acid [2]): Active; inhibition (Nucleic Acid [10]): inactive; IC50 (A-375 [11]): 0.16 µM
7 | 2.5 | COc1cc2c(cc1OCCCCC(=O)Nc1ccc(C)c(Nc3nccc(-c4cc(OC)c(OC)c(OC)c4)n3)c1)N=C[C@@H]1C[C@H](F)CN1C2=O | 180 | Active | 1800 | 180 | 2500 | 150 | 64.9 | Active | Active | 120 | 6.04 | 36.15 | 170 | 170 | 2100 | 160 | 2700 | 76.76 | 17.19 | inhibition (Nucleic Acid [10]): inactive; IC50 (A-375 [11]): 5.6 µM
8 | 1.4 | COc1cc2c(cc1OCCCCC(=O)Nc1ccc(C)c(Nc3nccc(-c4cc(OC)c(OC)c(OC)c4)n3)c1)N=C[C@@H]1CCCN1C2=O | 180 | – | 1800 | 1800 | 2300 | 2000 | – | – | – | 2400 | – | – | 1800 | 170 | 2300 | 2000 | 2600 | – | – | –
